In ChEMBL document CHEMBL1134840, “Synthesis and antiviral activity of novel acyclic nucleoside analogues of 5-(1-azido-2-haloethyl)uracils” (J Med Chem, 2001):

What was measured:
Hepatitis B virus = test: (§1) In vitro antiviral activity against duck hepatitis B virus (DHBV); assay type: functional, organism-based
Method in brief: (§2)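 Virus replication inhibition measured in primary hepatocyte cultures prepared from congenitally DHBV-infected ducks.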

[1] = Inhibitory activity against human foreskin fibroblast cell proliferation; assay type: functional, cell-based
Method in brief: (§3)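 Proliferating HFF cells; growth inhibition expressed as IC50. Compounds tested up to top concentrations of 130–310 μM.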

[2] = In vitro cytotoxicity against stationary phase human foreskin fibroblast cells; assay type: cell-based
Method in brief: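 Stationary-phase HFF cells; cytotoxicity read by neutral red uptake and expressed as CC50. Compounds tested up to top concentrations of 240–340 μM.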

[3] = In vitro cytotoxicity against stationary phase vero cells; assay type: cell-based; conditions: chlorocebus sabaeus
Method in brief: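 Stationary-phase Vero cells; cytotoxicity read by MTT assay and expressed as CC50. Compounds tested up to top concentrations of 260–620 μM.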

Human alphaherpesvirus 3 = test: In vitro antiviral activity against Varicella zoster virus; assay type: functional, organism-based
Method in brief: (§4)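 CPE inhibition and plaque reduction assays in human foreskin fibroblast (HFF) or Vero cells, run under the NIH Antiviral Research Branch program. Virus strains: HCMV AD-169, HSV-2 MS, VZV Ellen. Acyclovir or ganciclovir served as reference drug.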

Human betaherpesvirus 5 = test: Antiviral activity against human cytomegalovirus; assay type: functional, organism-based; method in brief: as §4
Human alphaherpesvirus 1 = test: In vitro antiviral activity against Herpes simplex virus type 1; assay type: functional, organism-based
Method in brief: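 HSV-1 strains tested: KOS and E-377 (both TK+), and the TK-deficient mutant KOSSB in Vero cells. E-377 was assayed by CPE inhibition and plaque reduction under the NIH program. Acyclovir or ganciclovir served as reference.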

[4] = Cytotoxicity against human foreskin fibroblast cell proliferation; assay type: cell-based; conditions: human foreskin fibroblast cells (proliferating); method in brief: as §3
Anas sp. = test: as §1; assay type: functional, organism-based; method in brief: as §2
Human alphaherpesvirus 2 = test: In vitro antiviral activity against Herpes simplex virus type 2; assay type: functional, organism-based; method in brief: as §4

Compound	IC50 [1]	CC50 [2]	CC50 [3]	further results
Nc1nc(O)c2ncn(CCC(CO)CO)c2n1 [PENCICLOVIR]	–	–	–	EC50 (Hepatitis B virus): 0.7 µM
[N-]=[N+]=NC(CCl)c1cn(COCCO)c(=O)[nH]c1=O (configuration not stated)	> 130 µM	> 240 µM	> 260 µM	–
[N-]=[N+]=NC(CCl)c1cn(CCC(CO)CO)c(=O)[nH]c1=O (configuration not stated)	> 310 µM	> 240 µM	> 260 µM	–
[N-]=[N+]=NC(CBr)c1cn(COCCO)c(=O)[nH]c1=O (configuration not stated)	> 130 µM	> 240 µM	> 260 µM	–
Nc1nc2c(ncn2COCCO)c(=O)[nH]1 [ACYCLOVIR]	–	–	–	EC50 (Human alphaherpesvirus 3): 2.6 µM
[N-]=[N+]=NC(CBr)c1cn(CCC(CO)CO)c(=O)[nH]c1=O (configuration not stated)	> 270 µM	> 240 µM	> 260 µM	EC50 (Human betaherpesvirus 5): 2.7 µM
[N-]=[N+]=NC(CCl)c1cn([C@@H]2O[C@H](CO)[C@@H](O)[C@@H]2O)c(=O)[nH]c1=O (some centres not stated)	–	–	–	EC50 (Human alphaherpesvirus 3): 0.08 µM; EC50 (Human alphaherpesvirus 1): 0.46 µM; EC50 (Human betaherpesvirus 5): 1.45 µM
[N-]=[N+]=NC(CI)c1cn(CCC(CO)CO)c(=O)[nH]c1=O (configuration not stated)	> 310 µM	–	–	IC50 [4]: > 260 µM; EC50 (Human betaherpesvirus 5): 14.4 µM
[N-]=[N+]=NC(CBr)c1cn([C@H]2C[C@H](O)[C@@H](CO)O2)c(=O)[nH]c1=O (some centres not stated)	–	–	–	EC50 (Anas sp.): 2.6 µM
[N-]=[N+]=NC(CI)c1cn(COC(CO)CO)c(=O)[nH]c1=O (configuration not stated)	> 130 µM	> 240 µM	> 260 µM	EC50 (Human alphaherpesvirus 3): 2.4 µM
[N-]=[N+]=NC(CCl)c1cn(COC(CO)CO)c(=O)[nH]c1=O (configuration not stated)	> 130 µM	> 240 µM	> 260 µM	–
Nc1nc2c(ncn2COC(CO)CO)c(=O)[nH]1 [GANCICLOVIR]	156 µM	–	–	EC50 (Human betaherpesvirus 5): 0.23 µM; EC50 (Hepatitis B virus): 4 µM
[N-]=[N+]=NC(CBr)c1cn(COC(CO)CO)c(=O)[nH]c1=O (configuration not stated)	> 130 µM	> 240 µM	> 260 µM	–
[N-]=[N+]=NC(CCl)c1cn([C@H]2C[C@H](O)[C@@H](CO)O2)c(=O)[nH]c1=O (some centres not stated)	–	–	–	EC50 (Human alphaherpesvirus 3): 4.5 µM; EC50 (Human alphaherpesvirus 1): 0.06 µM; EC50 (Human alphaherpesvirus 2): 2.9 µM; EC50 (Anas sp.): 15 µM
[N-]=[N+]=NC(CI)c1cn(COCCO)c(=O)[nH]c1=O (configuration not stated)	> 130 µM	> 240 µM	> 260 µM	–
